From PubChem BioAssay
hIAP block: human IAP inhibition. purified IAP, CDP-Star luminescence, 30 min. P09923. 0.12% of 330,000 active. inhibition, % at 10 µM;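 active = inhibition reaching a set limit with compound at 10 µM in the primary screen, cut at about 35% in these data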;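 note: plate controls were DMSO wells with enzyme for no effect and no-enzyme buffer wells for full effect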
Target sequence (P09923 whole entry, looked up): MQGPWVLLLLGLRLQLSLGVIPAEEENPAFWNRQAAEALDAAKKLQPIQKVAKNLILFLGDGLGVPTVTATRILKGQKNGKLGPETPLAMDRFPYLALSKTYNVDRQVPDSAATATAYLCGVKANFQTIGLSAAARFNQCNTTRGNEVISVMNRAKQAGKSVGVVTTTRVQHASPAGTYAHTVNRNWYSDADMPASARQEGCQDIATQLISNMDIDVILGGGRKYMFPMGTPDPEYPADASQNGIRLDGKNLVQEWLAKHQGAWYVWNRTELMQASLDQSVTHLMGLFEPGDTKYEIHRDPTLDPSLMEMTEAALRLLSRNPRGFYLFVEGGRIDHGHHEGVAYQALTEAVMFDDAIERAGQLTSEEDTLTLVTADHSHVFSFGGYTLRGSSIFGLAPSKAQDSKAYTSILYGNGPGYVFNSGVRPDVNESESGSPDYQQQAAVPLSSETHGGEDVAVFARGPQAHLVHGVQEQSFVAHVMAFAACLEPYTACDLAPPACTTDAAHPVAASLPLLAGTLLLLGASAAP
hIAP activ: human IAP activation | P09923 | purified human IAP, CDP-Star luminescence, 30 min; hits give high values; 1 = vehicle-only enzyme, 0 = enzyme-free background | activation factor at 10 µM | 0.16% of 330,000 active | AID 2524;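 active = activation factor of the enzyme at least 2-fold when tested at 20 µM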
mIAP inh: blocks mouse intestinal alkaline phosphatase | 0.2% of 330,000 active | purified mouse IAP, CDP-Star luminescence, 30 min | inhibition, % at 10 µM | AID 2806;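 active = inhibition of at least 40% at 10 µM in the primary screen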;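 note: plate controls were DMSO with enzyme for no effect and no enzyme wells for full effect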
bIAP inh: intestinal alkaline phosphatase (bovine) inhibition. purified bovine IAP, CDP-star luminescence, 30 min. inhibition, % at 20 µM. 190,000 tested, under 10 active. AID 1019;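 active = over 50% inhibition of intestinal alkaline phosphatase at 20 µM in the single-dose screen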
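Assay system – bovine IAP enzyme · Quantity – bovine IAP at 1/65,000,000 final dilution · Detection – CDP-star luminescence signal · Times – 30 min reaction at room temperature · Also added – CDP-star substrate at 30 µM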
bIAP activator: increases bovine intestinal alkaline phosphatase activity. purified bovine IAP, CDP-star luminescence, 30 min; hits give high values; fold of DMSO-control signal, blank-subtracted. activation factor at 20 µM. 0.17% of 200,000 active. AID 1016;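 active = activation factor of 2 or more at 20 µM, a signal rise over negative controls twice the positive control's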
mIAP act: increases mouse intestinal alkaline phosphatase activity. muIAP, CDP-Star luminescence, 30 min; hits give high values; 1 = vehicle-only enzyme signal, 0 = enzyme-free wells. activation factor at 10 µM. 0.24% of 330,000 active. AID 2805;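 active = activation factor of at least 2 at 20 µM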
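System: mouse IAP enzyme. Reagent: CDP-Star chemiluminescent phosphatase substrate. Benchmarks: DMSO wells, no-enzyme wells. Times: 30 min enzyme-substrate-compound incubation at room temperature. Detection: luminescence from enzymatic CDP-Star hydrolysis. Doses: test compounds delivered from DMSO solution.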
mIAP inh conf: mouse IAP inhibition confirmation; shares compounds with mIAP inh; purified mouse IAP, CDP-Star luminescence, 30 min; inhibition, % at 10 µM; 4.7% of 11,000 active; AID 434971;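 active = inhibition of at least 40% at 10 µM in either of the two replicates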;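 note: plate controls were DMSO wells with enzyme for no effect and buffer wells lacking enzyme for full effect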
An asterisk follows results filed as active; i = inactive; nt = no result given. An excerpt weighted towards active compounds, which were near 0.79% of everything screened.

SMILES | hIAP block | hIAP activ | mIAP inh | bIAP inh | bIAP activator | mIAP act | mIAP inh conf
O=C1c2cc(O)c(O)cc2S(=O)(=O)C1c1ccccc1 (stereo unspecified) | 6 | 0.94 | 51* | nt | nt | 0.49 | 62*
CCN(CC(=O)NCc1ccc(Cl)cc1)C(=O)CSCC(=O)Nc1ccc(OC)cc1 | -3 | 1 | 5 | nt | nt | 0.95 | nt
C[C@@H]1CN([C@H](C)CO)C(=O)c2cc(NC(=O)C3CCCCC3)ccc2O[C@@H]1CN(C)Cc1ccc(C(F)(F)F)cc1 | 10 | 0.9 | -7 | nt | nt | 1.1 | nt
COc1ccc(NC(=O)c2cncc(Br)c2)cc1S(=O)(=O)N1CCCCC1 | -5 | 1 | 2 | -10 | 1.1 | 0.98 | nt
CCOC(=O)c1ccc(N2CCN(C(=O)c3ccccc3)CC2)c(NC(=O)c2ccco2)c1 | 6 | 0.94 | 8 | nt | nt | 0.92 | nt
N#CC1=C(N)C2=C(N3CCCCC3)CCCC2C1(C#N)C#N (stereo unspecified) | -2 | 1 | 23 | nt | 0.3 | 0.77 | 40*
COCCC(=O)N1CCC(Oc2ccc(C(=O)NC(C)CCn3cccn3)cc2)CC1 (stereo unspecified) | -29 | 1.3 | 8 | nt | nt | 0.92 | nt
COc1ccc(NC(=O)N(C)C[C@H]2Oc3ccc(NC(=O)NC(C)C)cc3C(=O)N([C@H](C)CO)C[C@@H]2C)cc1 | -19 | 1.2 | -13 | nt | nt | 1.1 | nt
C/C(CC(=O)Nc1ccc2ccccc2c1)=N\NC(=O)c1ccc(O)c(O)c1 | -6 | 1.1 | 46* | nt | nt | 0.54 | 67*
C[C@H](CO)N1C[C@H](C)[C@H](CN(C)Cc2ccc(Oc3ccccc3)cc2)Oc2ccc(NC(=O)Nc3cccc4ccccc34)cc2CC1=O | 0 | 1 | -176 | nt | nt | 2.8* | -103
CN(CC(=O)Nc1ccc(SC(F)F)cc1)C1CCCCC1 | -3 | 1 | -20 | 17 | 0.8 | 1.2 | nt
OC[C@@H]1[C@@H](c2ccccc2)C(c2ccccc2)=NN1c1ccccc1 | nt | nt | -127 | nt | nt | 2.3* | -115
S=c1[nH]nc(-c2ccc(Cl)cc2)n1/N=C/C=C/c1ccco1 | -15 | 1.2 | 56* | nt | nt | 0.44 | 58*
Cc1ccc(Cl)c(OCC(=O)Nc2ccc3c(c2)OCCO3)c1 | 6 | 0.94 | 4 | 10 | 0.9 | 0.96 | nt
Cc1ccc(CNC(=O)c2cc(-c3cc(C)cc(C)c3O)n[nH]2)cc1 | -90 | 1.9 | -21 | nt | nt | 1.2 | nt
Cn1c(=O)c2c(nc(NC3CCCCC3)n2CC(=O)C23CC4CC(CC(C4)C2)C3)n(C)c1=O | -23 | 1.2 | -100 | -1 | 1 | 2* | -465
C[C@@H]1CN([C@@H](C)CO)C(=O)c2cccc(NC(=O)Nc3ccc(F)cc3)c2O[C@@H]1CN(C)Cc1ccc(Oc2ccccc2)cc1 | 15 | 0.85 | -333 | nt | nt | 4.3* | -117
CCCn1c(N)c(C(c2ccc(C(=O)OC)cc2)N2CCN(c3ccccc3)CC2)c(=O)[nH]c1=O (stereo unspecified) | -1 | 1 | -18 | -45 | 1.4 | 1.2 | nt
CN1C=CC(=CC=C2C=CC(=O)C=C2)C=C1 | 20 | 0.8 | 12 | nt | nt | 0.88 | nt
CCOc1ccc(NC(=S)NC(=O)/C=C/c2ccco2)cc1 | -7 | 1.1 | 9 | nt | nt | 0.91 | nt
CCOC(=O)c1nn(-c2ccc(F)cc2)c(=O)cc1OCC(=O)N1CCN(c2ccccc2)CC1 | -2 | 1 | -8 | nt | nt | 1.1 | nt
O=C1SC(SCc2ccccc2)=N/C1=C\c1ccco1 | 8 | 0.92 | 25 | 21 | 0.8 | 0.75 | nt
CCOC(=O)c1c(C)[nH]c(C2=NNC(=Nc3cccc(Cl)c3)SC2)c1C | 19 | 0.81 | 4 | -11 | 1.1 | 0.96 | nt
CC(/C=N/n1c(-c2ccco2)n[nH]c1=S)=C\c1ccco1 | 7 | 0.93 | 50* | 18 | 0.8 | 0.5 | 52*
O=C(Nc1ccccc1Cl)C1CCN(Cc2cnn(-c3ccccc3)c2-n2cccc2)CC1 | -1 | 1 | 8 | -44 | 1.4 | 0.92 | nt
SMILES | hIAP block | hIAP activ | mIAP inh | bIAP inh | bIAP activator | mIAP act | mIAP inh conf
CC(=O)C(Cc1ccccc1)NC(=O)COC(=O)c1ccc(-n2cnnn2)cc1 (stereo unspecified) | -7 | 1.1 | -10 | nt | nt | 1.1 | nt
CC(O)c1cccc(NC(=O)Nc2cccc(NC(=O)Nc3cccc(C(C)O)c3)c2)c1 (stereo unspecified) | -19 | 1.2 | -152 | nt | nt | 2.5* | -89
O=C(CSc1nc2nn(-c3ccccc3)c(=O)c-2c2n1CCCCC2)c1ccc(O)c(O)c1 | 24 | 0.76 | 76* | nt | nt | 0.24 | 81*
O=C1/C(=C\c2ccc(O)cc2)SC(=S)N1/N=C/c1ccc(O)cc1 | 16 | 0.84 | 49* | nt | nt | 0.51 | 57*
NS(=O)(=O)c1ccc(CNC(=O)/C=C/c2ccco2)cc1 | 2 | 0.98 | 46* | nt | nt | 0.54 | 50*
CC(C)c1c(Cl)c(O)c(-c2ccccc2)c(=O)n1-c1ccc(F)cc1 | -11 | 1.1 | -1 | 6 | 0.9 | 1 | nt
CCn1cc(/C=N/N=C2\CCC3C4CCc5cc(O)ccc5C4CC[C@]23C)c(C)n1 (stereo partly specified) | 13 | 0.87 | 16 | -4 | 1 | 0.84 | nt
CCN(CC)S(=O)(=O)c1ccc(N2CCOCC2)c(NC(=O)c2[nH]c(C)c(C(C)=O)c2C)c1 | -8 | 1.1 | -13 | nt | nt | 1.1 | nt
C#CCOCCOCCOCCNc1nc(N2CCN(C(=O)CCCCCCCCCCNC(=O)[C@H]([C@@H](C)CC)n3cc(CCCCN=C(N)N)nn3)CC2)nc(N2CCN(C(=O)CCCCCCCCCCNC(=O)[C@H](CCCCN)n3cc(C)nn3)CC2)n1 | -8 | 1.1 | -178 | nt | nt | 2.8* | i
COc1ccc(NC(=O)CCNS(=O)(=O)c2ccc3[nH]c(=O)oc3c2)cc1Cl | 13 | 0.87 | 44* | nt | nt | 0.56 | 65*
O=C(/C=C/c1ccco1)NC(=S)NNC(=O)c1ccco1 | -48 | 1.5 | 49* | 6 | 0.9 | 0.51 | 54*
CCCC1(CCC)NC(=O)N(CC(=O)N2CCc3ccccc32)C1=O | -8 | 1.1 | 10 | nt | nt | 0.9 | nt
COc1ccc(-c2ccc(N)[n+](CCCC(=O)O)n2)cc1 | 17 | 0.83 | 2 | nt | nt | 0.97 | nt
O=c1oc2ccccc2c(Nc2cccc(O)c2)c1[N+](=O)[O-] | 15 | 0.85 | 48* | 27 | 0.7 | 0.52 | 50*
C[C@H](CO)N1C[C@H](C)[C@@H](CN(C)S(=O)(=O)c2cccs2)Oc2ccc(NC(=O)Nc3ccccc3)cc2C1=O | -1 | 1 | -221 | nt | nt | 3.2* | -152
O=C(CSCc1cnn(-c2ccccc2)c1-n1cccc1)NCc1cccnc1 | 5 | 0.95 | -2 | -34 | 1.3 | 1 | nt
S=C(NCc1cccnc1)Nc1cccc(Cl)c1 | -4 | 1 | -14 | 11 | 0.9 | 1.1 | nt
CCOc1ccc(CCNC(=O)c2cc(-c3ccccc3)c(N3CCOCC3)s2)cc1 | -20 | 1.2 | -222 | nt | nt | 3.2* | -110
CCOc1ccc(NS(=O)(=O)c2coc(C(N)=O)c2)cc1 | -7 | 1.1 | -9 | nt | nt | 1.1 | nt
Nc1cccc2cnccc12 | -13 | 1.1 | 4 | 0 | 1 | 0.96 | nt
COc1ccc(NC(=O)Nc2ccc3c(c2)C(=O)N([C@H](C)CO)C[C@H](C)[C@@H](CN(C)S(=O)(=O)c2ccc(F)cc2)O3)cc1 | 4 | 0.96 | -185 | nt | nt | 2.9* | -101
